Experimental data as given in paper PMC3113562 (Nucleic Acids Research, 2011).
Read-outs that look alike come from different tables or passages of the source.

Legend:
[1] = biological target: T1, human 8-oxoguanine DNA glycosylase (OGG1) (Homo sapiens, UniProt O15527); format: biochemical; conditions: for ΔΔG° cognate vs non-cognate ligand: from ratio of Ki values, T = 310 K; for increase in the affinity for OGG1 vs the corresponding non-cognate ligand: ratio of Ki (KM) values, vs dGMP, ss G11 or ds G11
T1 sequence (O15527 whole entry): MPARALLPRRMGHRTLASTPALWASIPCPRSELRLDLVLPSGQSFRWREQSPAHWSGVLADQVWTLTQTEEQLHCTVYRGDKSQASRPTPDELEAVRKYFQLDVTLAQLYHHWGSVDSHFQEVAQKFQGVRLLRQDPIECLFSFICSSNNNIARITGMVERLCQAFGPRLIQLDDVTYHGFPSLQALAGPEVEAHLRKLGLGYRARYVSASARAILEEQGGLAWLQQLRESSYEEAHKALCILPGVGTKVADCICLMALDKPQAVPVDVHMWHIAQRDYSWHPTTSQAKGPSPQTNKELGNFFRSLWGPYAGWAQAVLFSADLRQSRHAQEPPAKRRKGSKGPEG
Procedure, shortened: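 Recombinant human OGG1 from E. coli BL21(DE3), with active enzyme titrated by burst-phase kinetics. Reaction: 0.5 nM enzyme and 22 nM (2 × KM) oxoG ds substrate in 50 mM Tris–HCl pH 7.5, 100 mM NaCl, 1 mM EDTA, 1 mM DTT, 37°C, 2–10 min, NaOH-quenched. Competitor spans 0.1–10 × I50. Ki = I50/3; ΔG° = –RT ln Kd (310 K); ΔΔG° from differences.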

[2] = biological target: T1, human 8-oxoguanine DNA glycosylase (OGG1); conditions: cited from earlier work
[3] = system: E. coli 8-oxoguanine DNA glycosylase (Fpg); conditions: read-out: Ki (Fpg); cited from earlier work
[4] = read-out: Ki (affinity for OGG1)

Compound | ΔΔG° cognate vs non-cognate ligand [1] | increase in the affinity for OGG1 vs the corresponding non-cognate ligand [1] | cleavage by OGG1 [2] | Ki [1, 4] | also measured
O=P(O)(O)O [Pi, orthophosphate, reference compound] | – | – | – | – | Ki [1]: 68000 µM
Nc1nc2c([nH]c(=O)n2[C@H]2C[C@H](O)[C@@H](COP(=O)(O)O)O2)c(=O)[nH]1 [oxo-dGMP, reference compound] | -0.8 kcal/mol | 4.1 fold | not cleaved | – | tighter binding than one non-cognate d(pN)n unit within DNA ([1]; vs extrapolated Ki = 12 mM): ~7.5 fold
dCdp(TCTCCCTTCGCTCCTTTCCTCT) (5'-dC with phosphate prefix in name, chemistry otherwise not given here) [G11] | – | – | – | 20 µM | Ki [3]: 10 µM
dCdp(TCTCCCTTCXCTCCTTTCCTCT) [OG11] | ~-3.3 kcal/mol | 250 fold | not cleaved | 0.08 µM | –
r(pA)10 | – | – | – | 140 µM | –
r(pC)10 | – | – | – | 130 µM | –
